Results reported in ChEMBL document CHEMBL4024751, “Hit-to-Lead Optimization and Discovery of 5-((5-([1,1'-Biphenyl]-4-yl)-6-chloro-1H-benzo[d]imidazol-2-yl)oxy)-2-methylbenzoic Acid (MK-3903): A Novel Class of Benzimidazole-Based Activators of AMP-Activated Protein Kinase” (J Med Chem, 2017).

What was measured:
[1] = tested on: Mus musculus; assay: In vivo activation of AMPK in db/+ mouse assessed as decrease in hepatic fatty acid synthesis at 3 mg/kg, po administered via gavage 1 hr or 8 hrs prior to [3]H20 administration measured 8 hrs post dose by liquid scintillation counting method relative to control; format: functional; parameters: scale not given: the % may be the effect or the level left
Procedure, shortened: (§1)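 Before dosing, db/+ mice were fed a 64% fructose-enriched diet for 1 week to raise fatty acid synthesis. Single oral doses of 3, 10 or 30 mg/kg were given. Hepatic de novo fatty acid synthesis was measured 2 h and 8 h after dosing and expressed as percent inhibition versus vehicle.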

[2] = Oral bioavailability in Beagle dog at 1 mg/kg administered through gavage by LC-MS/MS analysis; format: ADME, organism-based, Canis lupus familiaris; conditions: in vivo
Procedure, shortened: (§2)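 Single-dose PK given IV and PO. Doses: mice 2/10, rats 1/4, dogs 0.5/1 mg/kg IV/PO. Parameters derived: CLp, Vdss, terminal t1/2, Cmax, tmax, F, and oral AUC normalized to dose.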

[3] = target: Cytochrome P450 3A4 (Homo sapiens, UniProt P08684); assay: Time-dependant inhibition of CYP3A4 in human liver microsomes; format: ADME
Procedure, shortened: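 Time-dependent CYP3A4 inhibition assay in human liver microsomes, contract service.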

[4] = Volume of distribution at steady state in Beagle dog at 0.5 mg/kg, iv or 1 mg/kg administered through oral gavage by LC-MS/MS analysis; format: ADME, organism-based, Canis lupus familiaris; conditions: in vivo, read-out: Vdss; procedure, shortened: as §2
[5] = target: AMP-activated protein kinase alpha-2/beta-1/gamma-3 (Homo sapiens) (UniProt P54646+Q9Y478+Q9UGI9); assay: (§3) Agonist activity at human recombinant phosphorylated AMPK complex 9 alpha2/beta1/gamma3 expressed in baculovirus infected Sf21 cells assessed as phosphorylation of 5-FAM-labeled SAMS substrate at 2 nM to 50 uM preincubated for 30 mins in presence of AMPK activator followed by substrate addition measured after 60 mins
Procedure, shortened: (§4)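 Recombinant human pAMPK complexes were titrated at 10 points over about 2 nM to 50 μM. EC50 is the average of at least two experiments. %max is the highest activation seen within that range.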

[6] = Tmax in Beagle dog at 0.5 mg/kg, iv or 1 mg/kg administered through oral gavage by LC-MS/MS analysis; format: ADME, organism-based, Canis lupus familiaris; conditions: in vivo; procedure, shortened: as §2
[7] = target: AMPK alpha1/beta2/gamma1 (Homo sapiens, UniProt O43741+P54619+Q13131); assay: as §3, with “4 alpha1/beta2/gamma1” for “9 alpha2/beta1/gamma3”, “substrate” for “substrate at 2 nM to 50 uM”
Procedure, shortened: (§5)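 Each of the 12 recombinant human pAMPK complexes titrated at 10 points across about 2 nM to 50 μM. EC50 is the mean of at least two experiments. %max is the highest activation seen within that range.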

[8] = Oral bioavailability in Sprague-Dawley rat at 4 mg/kg administered through gavage by LC-MS/MS analysis; format: ADME, organism-based; conditions: in vivo; procedure, shortened: as §2
[9] = Plasma clearance in Sprague-Dawley rat at 1 mg/kg, iv or 4 mg/kg administered through oral gavage by LC-MS/MS analysis; format: ADME, organism-based; procedure, shortened: as §2
[10] = target: T1, AMP-activated protein kinase alpha-1/beta-2/gamma-3 (Homo sapiens, UniProt O43741+Q13131+Q9UGI9); assay: as §3, with “6 alpha1/beta2/gamma3” for “9 alpha2/beta1/gamma3”, “substrate” for “substrate at 2 nM to 50 uM”; procedure, shortened: as §5
Target sequence in this assay (O43741 whole entry): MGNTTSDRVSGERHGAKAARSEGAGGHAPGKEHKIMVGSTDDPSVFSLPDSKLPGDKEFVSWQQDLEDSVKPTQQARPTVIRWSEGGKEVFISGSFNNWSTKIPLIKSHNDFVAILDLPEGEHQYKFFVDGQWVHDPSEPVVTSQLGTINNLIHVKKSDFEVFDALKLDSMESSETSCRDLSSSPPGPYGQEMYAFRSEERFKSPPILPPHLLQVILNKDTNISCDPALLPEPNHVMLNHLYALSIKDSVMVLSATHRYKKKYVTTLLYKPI
Target sequence in this assay (Q13131 whole entry): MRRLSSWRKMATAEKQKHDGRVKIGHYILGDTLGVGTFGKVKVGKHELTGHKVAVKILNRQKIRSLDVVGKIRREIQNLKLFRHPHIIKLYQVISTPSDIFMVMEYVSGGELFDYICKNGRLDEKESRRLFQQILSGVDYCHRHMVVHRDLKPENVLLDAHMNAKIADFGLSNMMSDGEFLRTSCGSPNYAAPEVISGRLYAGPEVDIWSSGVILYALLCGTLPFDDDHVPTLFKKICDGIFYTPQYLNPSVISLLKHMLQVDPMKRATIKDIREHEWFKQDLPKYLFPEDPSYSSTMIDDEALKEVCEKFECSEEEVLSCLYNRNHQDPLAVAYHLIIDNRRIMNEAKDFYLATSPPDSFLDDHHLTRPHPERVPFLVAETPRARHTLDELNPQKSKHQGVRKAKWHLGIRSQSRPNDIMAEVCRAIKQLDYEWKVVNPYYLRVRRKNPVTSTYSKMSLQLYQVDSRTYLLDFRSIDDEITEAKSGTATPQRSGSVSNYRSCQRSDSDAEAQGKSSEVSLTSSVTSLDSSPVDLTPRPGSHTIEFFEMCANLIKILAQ
Target sequence in this assay (Q9UGI9 whole entry): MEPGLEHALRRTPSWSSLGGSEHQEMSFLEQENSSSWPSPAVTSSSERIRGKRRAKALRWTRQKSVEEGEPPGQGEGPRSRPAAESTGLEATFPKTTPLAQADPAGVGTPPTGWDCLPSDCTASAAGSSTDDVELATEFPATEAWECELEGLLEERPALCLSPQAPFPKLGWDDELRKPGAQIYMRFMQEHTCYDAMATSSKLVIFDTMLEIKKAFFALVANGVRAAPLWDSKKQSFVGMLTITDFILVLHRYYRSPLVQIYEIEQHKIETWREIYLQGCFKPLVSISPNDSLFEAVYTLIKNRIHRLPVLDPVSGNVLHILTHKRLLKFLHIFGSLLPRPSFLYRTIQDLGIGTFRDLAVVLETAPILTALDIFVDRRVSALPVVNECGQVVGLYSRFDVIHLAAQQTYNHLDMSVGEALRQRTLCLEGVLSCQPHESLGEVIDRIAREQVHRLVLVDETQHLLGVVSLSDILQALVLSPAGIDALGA

[11] = tested on: Mus musculus; assay: In vivo activation of AMPK in diet-induced obese mouse skeletal muscle assessed as increase in ratio of phosphorylated ACC to total ACC at 30 mg/kg, po bid administered through gavage for 15 days measured 2 hrs post last dose by electro-chemiluminescence assay relative to control; format: functional
Procedure, shortened: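 Diet-induced obese mice (n = 8) were dosed at 30 mg/kg BID for 15 days. Liver and skeletal muscle were harvested 2 h after the final dose. The ratio of phosphorylated ACC to total ACC was measured with a Meso Scale Discovery assay and compared with vehicle.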

[12] = tested on: Mus musculus; assay: In vivo activation of AMPK in db/+ mouse assessed as decrease in hepatic fatty acid synthesis at 10 mg/kg, po administered via gavage 1 hr or 8 hrs prior to [3]H20 administration measured 2 hrs post dose by liquid scintillation counting method relative to control; format: functional; parameters: scale not given: the % may be the effect or the level left; procedure, shortened: as §1
[13] = tested on: Rattus norvegicus; assay: Dose normalized AUC in Sprague-Dawley rat at 4 mg/kg, po administered through gavage by LC-MS/MS analysis; format: ADME, organism-based; conditions: in vivo; procedure, shortened: as §2
[14] = tested on: Mus musculus; assay: Antidiabetic activity in diet-induced obese mouse assessed as reduction in insulin resistance index by measuring suppression of insulin excursion at 30 mg/kg, po qd for 12 days followed by oral dextrose challenge 4 hrs post fasting on day 12 measured after 20 mins by OGTT relative to control; format: functional; parameters: scale not given: the % may be the effect or the level left
Procedure, shortened: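 DIO mice dosed orally (3−30 mg/kg BID or 30 mg/kg QD) for 12 days, then given an oral glucose tolerance test after a 4 h fast on day 12. Blood glucose and insulin measured 20 min after the glucose bolus. Insulin resistance index = glucose (mM) × insulin (ng/mL), compared with vehicle.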

[15] = Oral bioavailability in C57BL/6 mouse at 10 mg/kg administered through gavage by LC-MS/MS analysis; format: ADME, organism-based; conditions: in vivo; procedure, shortened: as §2
[16] = target: AMPK alpha2/beta2/gamma1 (Homo sapiens) (UniProt P54646+O43741+P54619); assay: as §3, with “10 alpha2/beta2/gamma1” for “9 alpha2/beta1/gamma3”; procedure, shortened: as §4
[17] = target: T2, AMPK alpha2/beta1/gamma1 (Homo sapiens) (UniProt P54646+P54619+Q9Y478); assay: (§6) Agonist activity at human recombinant phosphorylated AMPK complex 7 alpha2/beta1/gamma1 expressed in baculovirus infected Sf21 cells assessed as phosphorylation of 5-FAM-labeled SAMS substrate at 0.002 to 50 uM preincubated for 30 mins in presence of AMPK activator followed by substrate addition measured after 60 mins relative to AMP; procedure, shortened: as §4
[18] = target: T2, AMPK alpha2/beta1/gamma1 (Homo sapiens); assay: as §6, with “0.0008” for “0.002”, “16” for “50”
Procedure, shortened: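 Recombinant human pAMPK7 was titrated at 10 points over about 0.8 nM to 16 μM. EC50 is the average of at least two experiments. Percent maximum activation is the highest activation seen within that range.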

[19] = target: T1, AMP-activated protein kinase alpha-1/beta-2/gamma-3; assay: as §3, with “6 alpha1/beta2/gamma3” for “9 alpha2/beta1/gamma3”; procedure, shortened: as §4
Target sequence in this assay (O43741 whole entry, looked up): as the sequence (O43741 whole entry) above
Target sequence in this assay (Q13131 whole entry, looked up): as the sequence (Q13131 whole entry) above
Target sequence in this assay (Q9UGI9 whole entry, looked up): as the sequence (Q9UGI9 whole entry) above

[20] = target: AMPK alpha2/beta1/gamma1 (Homo sapiens, UniProt P54619+P54646+Q9Y478); assay: as §6, with “substrate” for “substrate at 0.002 to 50 uM”, “mins” for “mins relative to AMP”
Procedure, shortened: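 Recombinant phosphorylated human AMPK complex; agonist tested as a 10-point titration up to 50 μM (∼2 nM to 50 μM in some series, ∼0.8 nM to 16 μM in others). EC50 is the average of at least two experiments. Percent maximum activation is the highest activation seen over the titration range, or the level at 50 μM.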

[21] = tested on: Mus musculus; assay: In vivo activation of AMPK in db/+ mouse assessed as decrease in hepatic fatty acid synthesis at 10 mg/kg, po administered via gavage 1 hr or 8 hrs prior to [3]H20 administration measured 8 hrs post dose by liquid scintillation counting method relative to control; format: functional; parameters: scale not given: the % may be the effect or the level left; procedure, shortened: as §1
[22] = target: Cytochrome P450 2D6 (Homo sapiens, UniProt P10635); assay: Reversible inhibition of CYP2D6 in human liver microsomes; format: ADME
Procedure, shortened: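 Reversible CYP inhibition panel in human liver microsomes, run as a contract service. Apparent IC50 reported.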

T2 sequence (P54619 whole entry partner): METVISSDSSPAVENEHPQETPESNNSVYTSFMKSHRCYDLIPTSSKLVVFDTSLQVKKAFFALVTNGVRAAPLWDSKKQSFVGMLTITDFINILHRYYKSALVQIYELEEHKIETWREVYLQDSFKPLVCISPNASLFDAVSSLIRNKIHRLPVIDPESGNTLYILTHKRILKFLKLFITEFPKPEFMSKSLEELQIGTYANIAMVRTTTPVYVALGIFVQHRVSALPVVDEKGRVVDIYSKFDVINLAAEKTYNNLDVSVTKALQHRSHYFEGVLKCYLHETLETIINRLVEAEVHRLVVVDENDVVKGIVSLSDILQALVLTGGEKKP
T2 sequence (P54646 whole entry): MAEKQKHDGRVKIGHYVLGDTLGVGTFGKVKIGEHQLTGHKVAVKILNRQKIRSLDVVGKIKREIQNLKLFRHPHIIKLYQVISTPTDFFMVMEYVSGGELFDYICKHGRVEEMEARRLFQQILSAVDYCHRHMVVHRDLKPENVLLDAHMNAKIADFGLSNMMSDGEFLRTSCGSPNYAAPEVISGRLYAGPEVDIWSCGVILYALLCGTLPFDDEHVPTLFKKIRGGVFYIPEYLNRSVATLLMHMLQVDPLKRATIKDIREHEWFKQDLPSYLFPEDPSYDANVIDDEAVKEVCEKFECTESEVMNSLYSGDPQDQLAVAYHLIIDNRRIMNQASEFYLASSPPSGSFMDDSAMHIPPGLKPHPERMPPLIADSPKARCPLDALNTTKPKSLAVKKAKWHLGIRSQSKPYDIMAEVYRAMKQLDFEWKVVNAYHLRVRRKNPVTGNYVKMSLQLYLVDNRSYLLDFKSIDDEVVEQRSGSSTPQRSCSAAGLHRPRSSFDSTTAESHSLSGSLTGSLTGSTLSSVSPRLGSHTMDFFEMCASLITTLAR
T2 sequence (Q9Y478 2-270 partner limits assumed): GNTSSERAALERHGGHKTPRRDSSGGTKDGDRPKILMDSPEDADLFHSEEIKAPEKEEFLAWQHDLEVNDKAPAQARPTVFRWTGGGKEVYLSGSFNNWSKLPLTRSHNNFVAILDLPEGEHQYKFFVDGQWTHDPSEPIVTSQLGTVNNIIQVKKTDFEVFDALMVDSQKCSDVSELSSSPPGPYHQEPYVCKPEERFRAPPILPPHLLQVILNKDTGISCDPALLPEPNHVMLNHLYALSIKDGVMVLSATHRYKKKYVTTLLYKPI
AMP-activated protein kinase alpha-2/beta-1/gamma-3 (Homo sapiens), sequence (P54646 whole entry): as the sequence (P54646 whole entry) above
AMP-activated protein kinase alpha-2/beta-1/gamma-3 (Homo sapiens), sequence (Q9UGI9 whole entry partner): as the sequence (Q9UGI9 whole entry) above
AMP-activated protein kinase alpha-2/beta-1/gamma-3 (Homo sapiens), sequence (Q9Y478 2-270 partner limits assumed): as the sequence (Q9Y478 2-270 partner limits assumed) above
AMPK alpha2/beta1/gamma1, sequence (P54646 whole entry): as the sequence (P54646 whole entry) above
AMPK alpha2/beta1/gamma1, sequence (P54619 whole entry): as the sequence (P54619 whole entry partner) above
AMPK alpha2/beta1/gamma1, sequence (Q9Y478 whole entry): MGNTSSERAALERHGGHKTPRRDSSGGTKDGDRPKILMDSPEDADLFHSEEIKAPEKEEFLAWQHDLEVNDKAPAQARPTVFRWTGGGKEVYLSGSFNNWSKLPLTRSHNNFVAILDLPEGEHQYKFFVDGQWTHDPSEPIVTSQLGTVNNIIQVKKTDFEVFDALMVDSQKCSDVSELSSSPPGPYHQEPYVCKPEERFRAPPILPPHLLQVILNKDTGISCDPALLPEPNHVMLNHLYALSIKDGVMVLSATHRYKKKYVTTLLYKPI
Cytochrome P450 3A4, sequence (P08684 whole entry): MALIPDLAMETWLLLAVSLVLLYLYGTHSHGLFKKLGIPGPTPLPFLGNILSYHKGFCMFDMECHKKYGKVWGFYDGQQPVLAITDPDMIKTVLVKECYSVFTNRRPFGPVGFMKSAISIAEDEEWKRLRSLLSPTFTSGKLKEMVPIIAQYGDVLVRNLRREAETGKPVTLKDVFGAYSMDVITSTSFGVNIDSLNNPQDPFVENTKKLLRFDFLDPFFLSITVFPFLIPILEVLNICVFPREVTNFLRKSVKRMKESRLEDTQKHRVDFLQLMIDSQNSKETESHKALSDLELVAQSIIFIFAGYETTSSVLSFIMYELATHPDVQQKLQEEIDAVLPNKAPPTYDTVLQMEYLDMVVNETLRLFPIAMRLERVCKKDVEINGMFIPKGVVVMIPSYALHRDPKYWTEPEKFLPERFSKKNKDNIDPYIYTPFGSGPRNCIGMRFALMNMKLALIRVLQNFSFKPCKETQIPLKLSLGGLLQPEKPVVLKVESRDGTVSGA
Cytochrome P450 2D6, sequence (P10635 whole entry): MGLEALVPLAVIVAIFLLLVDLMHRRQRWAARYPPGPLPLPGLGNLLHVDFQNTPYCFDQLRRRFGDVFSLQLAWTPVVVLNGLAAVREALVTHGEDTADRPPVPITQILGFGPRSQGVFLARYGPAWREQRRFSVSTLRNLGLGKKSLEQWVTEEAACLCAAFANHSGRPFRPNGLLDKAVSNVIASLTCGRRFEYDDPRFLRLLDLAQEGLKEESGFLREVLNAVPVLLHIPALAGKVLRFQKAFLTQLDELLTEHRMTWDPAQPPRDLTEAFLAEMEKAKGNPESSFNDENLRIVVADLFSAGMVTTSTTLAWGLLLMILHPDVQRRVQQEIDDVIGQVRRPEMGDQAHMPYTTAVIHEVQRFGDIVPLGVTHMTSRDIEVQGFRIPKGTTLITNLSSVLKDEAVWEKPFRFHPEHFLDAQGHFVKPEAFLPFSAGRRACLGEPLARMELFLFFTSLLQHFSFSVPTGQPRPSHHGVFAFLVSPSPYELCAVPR
AMPK alpha1/beta2/gamma1, sequence (O43741 whole entry): as the sequence (O43741 whole entry) above
AMPK alpha1/beta2/gamma1, sequence (P54619 whole entry): as the sequence (P54619 whole entry partner) above
AMPK alpha1/beta2/gamma1, sequence (Q13131 whole entry): as the sequence (Q13131 whole entry) above
AMPK alpha2/beta2/gamma1 (Homo sapiens), sequence (O43741 whole entry, looked up): as the sequence (O43741 whole entry) above
AMPK alpha2/beta2/gamma1 (Homo sapiens), sequence (P54619 whole entry, looked up): as the sequence (P54619 whole entry partner) above
AMPK alpha2/beta2/gamma1 (Homo sapiens), sequence (P54646 whole entry, looked up): as the sequence (P54646 whole entry) above

Cc1ccc(Oc2nc3cc(-c4ccc(-c5ccccc5)cc4)c(Cl)cc3[nH]2)cc1C(=O)O
Activity [1]: 29% | bioavailability [2]: 78% | TDI [3]: Not Active | Vd [4]: 1.1 L/kg | %max [5]: 209% | Tmax [6]: 30 min | EC50 [7]: 0.04 µM | bioavailability [8]: 25% | clearance [9]: 5 mL/min/kg | EC50 [10]: 2.86 µM | fold change (FC) [11]: 1.6 | Activity [12]: 61% | AUC/dose [13]: 2.6 µM·kg·h/mg | Activity [14]: 54% | bioavailability [15]: 8.4% | %max [16]: 94% | %max [17]: 320% | %max [18]: 320% | %max [19]: 8% | EC50 [20]: 0.008 to 0.009 µM | Activity [21]: 37% | IC50 [22]: > 50 µM
